What all share (format): functional
Test [1] relates to Staphylococcus epidermidis. Briefly: In vitro antibacterial activity against Staphylococcus epidermidis (ATCC 12228). An outline of the steps: (§1)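 MICs by NCCLS broth dilution guidelines, modified by adding 0.02% bovine serum albumin to the growth medium; purified, resynthesized compounds tested against the expanded bacterial panel.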
Test [2] concerns Staphylococcus aureus. As to the kind of experiment: In vitro antibacterial activity against methicillin sensitive Staphylococcus aureus ATCC 25923. In outline: as §1
The subject of the next test is Enterococcus faecium. As to the kind of experiment: In vitro antibacterial activity against Vancomycin-susceptible Enterococcus faecium BM4147.1. An outline of the steps: as §1
A further test has as its system Streptococcus pneumoniae. As to the kind of experiment: In vitro antibacterial activity against Streptococcus pneumoniae (ATTC49619). In outline: as §1
The next test has as its system Escherichia coli. As to the kind of experiment: In vitro antibacterial activity against Escherichia coli (A G100B). An outline of the steps: as §1
The subject of test [3] is Haemophilus influenzae. As to the kind of experiment: In vitro antibacterial activity against Haemophilus influenzae (ATTC31517). In outline: as §1
The test system of another test is Streptococcus pyogenes. Briefly: In vitro antibacterial activity against Streptococcus pyogenes (ATTC19615). In outline:
as §1

Test [4] deals with Haemophilus influenzae. As to the kind of experiment: In vitro antibacterial activity against Haemophilus influenzae (acr, LS-2). In outline:
as §1

The next test has as its system Enterococcus faecalis. Briefly: In vitro antibacterial activity against Vancomycin-resistant Enterococcus faecalis ATCC 51299.
The test system of test [5] is Staphylococcus aureus. Briefly: In vitro antibacterial activity against methicillin resistant Staphylococcus aureus (MRSA) ATCC 33591.

≈ marks a conversion by molar mass, not a printed value.

As for `CNC(=O)C[C@@H]1NC(=O)c2csc(n2)-c2ccc(-c3nc(COC(=O)NCCCC(=O)O)cs3)nc2-c2csc(n2)-c2csc(n2)C(C(O)c2ccccc2)NC(=O)CNC(=O)c2nc(sc2COC)[C@H](C(C)C)NC(=O)c2nc1sc2C` (stereo not given in full), the MIC was 0.25 µg/mL (≈ 0.202 µM) in test [1]; 0.25 µg/mL (≈ 0.202 µM) against Staphylococcus aureus [2]; 0.06 µg/mL (≈ 0.0484 µM) against Enterococcus faecium; 2 µg/mL (≈ 1.61 µM) in the test with Streptococcus pneumoniae; greater than 16 µg/mL in the test with Escherichia coli; 16 µg/mL (≈ 12.9 µM) with Haemophilus influenzae [3]. Further, the MIC turned out to be 8 µg/mL (≈ 6.45 µM) against Streptococcus pyogenes, 4 µg/mL (≈ 3.22 µM) in the test with Haemophilus influenzae [4], 0.125 µg/mL (≈ 0.101 µM) against Enterococcus faecalis and 0.125 µg/mL (≈ 0.101 µM) in the test on Staphylococcus aureus [5].

Consider `CNC(=O)C[C@@H]1NC(=O)c2csc(n2)-c2ccc(-c3nc(C(=O)NCC(O)CC(=O)O)cs3)nc2-c2csc(n2)-c2csc(n2)C(C(O)c2ccccc2)NC(=O)CNC(=O)c2nc(sc2COC)[C@H](C(C)C)NC(=O)c2nc1sc2C` (stereo not given in full), for which the MIC was 2 µg/mL (≈ 1.63 µM) in test [1]; 1 µg/mL (≈ 0.815 µM) in the test with Staphylococcus aureus [2]; 0.25 µg/mL (≈ 0.204 µM) against Enterococcus faecium; 2 µg/mL (≈ 1.63 µM) against Streptococcus pneumoniae; greater than 16 µg/mL against Escherichia coli; greater than 16 µg/mL in the test on Haemophilus influenzae [3]. For the same compound, the MIC against Streptococcus pyogenes was 1 µg/mL (≈ 0.815 µM); against Haemophilus influenzae [4], 2 µg/mL (≈ 1.63 µM); in the test on Enterococcus faecalis it was 0.25 µg/mL (≈ 0.204 µM); in the test on Staphylococcus aureus [5], 0.25 µg/mL (≈ 0.204 µM).

Consider `CNC(=O)C[C@@H]1NC(=O)c2csc(n2)-c2ccc(-c3nc(COC(=O)NCC(O)CC(=O)O)cs3)nc2-c2csc(n2)-c2csc(n2)C(C(O)c2ccccc2)NC(=O)CNC(=O)c2nc(sc2COC)[C@H](C(C)C)NC(=O)c2nc1sc2C` (stereo not given in full), for which the MIC in test [1] was 2 µg/mL (≈ 1.59 µM); with Staphylococcus aureus [2], 1 µg/mL (≈ 0.796 µM); in the test on Enterococcus faecium it was 0.5 µg/mL (≈ 0.398 µM); against Streptococcus pneumoniae, 4 µg/mL (≈ 3.18 µM); against Escherichia coli, greater than 16 µg/mL; in the test with Haemophilus influenzae [3] it was greater than 16 µg/mL. The MIC in the test on Streptococcus pyogenes was 8 µg/mL (≈ 6.37 µM); with Haemophilus influenzae [4], 2 µg/mL (≈ 1.59 µM); with Enterococcus faecalis, 1 µg/mL (≈ 0.796 µM); against Staphylococcus aureus [5], 0.5 µg/mL (≈ 0.398 µM).

With `CNC(=O)C[C@@H]1NC(=O)c2csc(n2)-c2ccc(-c3nc(COC(=O)N[C@H](C)C(=O)O)cs3)nc2-c2csc(n2)-c2csc(n2)C(C(O)c2ccccc2)NC(=O)CNC(=O)c2nc(sc2COC)[C@H](C(C)C)NC(=O)c2nc1sc2C` (stereo not given in full), the MIC in test [1] is 2 µg/mL (≈ 1.63 µM); in the test on Staphylococcus aureus [2], 0.5 µg/mL (≈ 0.408 µM); against Enterococcus faecium, 0.25 µg/mL (≈ 0.204 µM); in the test with Streptococcus pneumoniae, 2 µg/mL (≈ 1.63 µM); against Escherichia coli, greater than 16 µg/mL; against Haemophilus influenzae [3] it was 16 µg/mL (≈ 13 µM). The MIC with Streptococcus pyogenes turned out to be 2 µg/mL (≈ 1.63 µM); against Haemophilus influenzae [4], 1 µg/mL (≈ 0.815 µM); against Enterococcus faecalis, 1 µg/mL (≈ 0.815 µM); in the test on Staphylococcus aureus [5], 0.5 µg/mL (≈ 0.408 µM).

For `CNC(=O)C[C@@H]1NC(=O)c2csc(n2)-c2ccc(-c3nc(COC(=O)N(C)CCCC(=O)O)cs3)nc2-c2csc(n2)-c2csc(n2)C(C(O)c2ccccc2)NC(=O)CNC(=O)c2nc(sc2COC)[C@H](C(C)C)NC(=O)c2nc1sc2C` (stereo not given in full), the MIC is 0.5 µg/mL (≈ 0.399 µM) in [1]; 0.5 µg/mL (≈ 0.399 µM) against Staphylococcus aureus [2]; 0.5 µg/mL (≈ 0.399 µM) against Enterococcus faecium; greater than 16 µg/mL in the test with Streptococcus pneumoniae; greater than 16 µg/mL in the test on Escherichia coli; 8 µg/mL (≈ 6.38 µM) with Haemophilus influenzae [3]. Besides, the MIC in the test on Streptococcus pyogenes is greater than 16 µg/mL; with Haemophilus influenzae [4], 2 µg/mL (≈ 1.59 µM); in the test on Enterococcus faecalis it was 0.5 µg/mL (≈ 0.399 µM); with Staphylococcus aureus [5], 0.25 µg/mL (≈ 0.199 µM).

For the compound `CNC(=O)C[C@@H]1NC(=O)c2csc(n2)-c2ccc(-c3nc(COC(=O)N[C@@H](C)C(=O)O)cs3)nc2-c2csc(n2)-c2csc(n2)C(C(O)c2ccccc2)NC(=O)CNC(=O)c2nc(sc2COC)[C@H](C(C)C)NC(=O)c2nc1sc2C` (stereo not given in full), the MIC is 2 µg/mL (≈ 1.63 µM) in test [1]; 1 µg/mL (≈ 0.815 µM) against Staphylococcus aureus [2]; 0.25 µg/mL (≈ 0.204 µM) against Enterococcus faecium; 4 µg/mL (≈ 3.26 µM) with Streptococcus pneumoniae; greater than 16 µg/mL in the test with Escherichia coli; 16 µg/mL (≈ 13 µM) against Haemophilus influenzae [3]. For the same compound, the MIC in the test on Streptococcus pyogenes amounted to 8 µg/mL (≈ 6.52 µM); against Haemophilus influenzae [4], 1 µg/mL (≈ 0.815 µM); against Enterococcus faecalis, 0.5 µg/mL (≈ 0.408 µM); in the test on Staphylococcus aureus [5], 0.5 µg/mL (≈ 0.408 µM).

For the compound `CNC(=O)C[C@@H]1NC(=O)c2csc(n2)-c2ccc(-c3nc(C(=O)N(C)CCCC(=O)O)cs3)nc2-c2csc(n2)-c2csc(n2)C(C(O)c2ccccc2)NC(=O)CNC(=O)c2nc(sc2COC)[C@H](C(C)C)NC(=O)c2nc1sc2C` (stereo not given in full), the MIC in [1] is 1 µg/mL (≈ 0.817 µM); in the test on Staphylococcus aureus [2], 0.5 µg/mL (≈ 0.408 µM); in the test on Enterococcus faecium, 0.125 µg/mL (≈ 0.102 µM); in the test with Streptococcus pneumoniae, 2 µg/mL (≈ 1.63 µM); with Escherichia coli, greater than 16 µg/mL; in the test with Haemophilus influenzae [3], 2 µg/mL (≈ 1.63 µM). The MIC in the test on Streptococcus pyogenes stood at 4 µg/mL (≈ 3.27 µM); against Haemophilus influenzae [4], 1 µg/mL (≈ 0.817 µM); against Enterococcus faecalis it was 0.25 µg/mL (≈ 0.204 µM); against Staphylococcus aureus [5], 0.25 µg/mL (≈ 0.204 µM).

For the compound `CNC(=O)C[C@@H]1NC(=O)c2csc(n2)-c2ccc(-c3nc(C(=O)NCCCN4CCOCC4)cs3)nc2-c2csc(n2)-c2csc(n2)C(C(O)c2ccccc2)NC(=O)CNC(=O)c2nc(sc2COC)[C@H](C(C)C)NC(=O)c2nc1sc2C` (stereo not given in full), the MIC against Staphylococcus aureus [2] was determined as 0.125 µg/mL (≈ 0.0999 µM); in the test on Enterococcus faecium, 0.06 µg/mL (≈ 0.0479 µM); against Enterococcus faecalis, 0.06 µg/mL (≈ 0.0479 µM); against Staphylococcus aureus [5] it was 0.06 µg/mL (≈ 0.0479 µM).

Turning to `CNC(=O)C[C@@H]1NC(=O)c2csc(n2)-c2ccc(-c3nc(C(=O)NCCN4CCOCC4)cs3)nc2-c2csc(n2)-c2csc(n2)C(C(O)c2ccccc2)NC(=O)CNC(=O)c2nc(sc2COC)[C@H](C(C)C)NC(=O)c2nc1sc2C` (stereo not given in full), the MIC against Staphylococcus aureus [2] was found to be 0.5 µg/mL (≈ 0.404 µM); against Enterococcus faecium it was 0.06 µg/mL (≈ 0.0485 µM); against Enterococcus faecalis, 0.06 µg/mL (≈ 0.0485 µM); against Staphylococcus aureus [5], 0.25 µg/mL (≈ 0.202 µM).

With `CNC(=O)C[C@@H]1NC(=O)c2csc(n2)-c2ccc(-c3nc(C(=O)NCCN=C(N)N)cs3)nc2-c2csc(n2)-c2csc(n2)C(C(O)c2ccccc2)NC(=O)CNC(=O)c2nc(sc2COC)[C@H](C(C)C)NC(=O)c2nc1sc2C` (stereo not given in full), the MIC in the test on Staphylococcus aureus [2] is 4 µg/mL (≈ 3.31 µM); against Enterococcus faecium, 8 µg/mL (≈ 6.61 µM); against Enterococcus faecalis, 8 µg/mL (≈ 6.61 µM); with Staphylococcus aureus [5] it was 8 µg/mL (≈ 6.61 µM).

For the compound `CNC(=O)C[C@@H]1NC(=O)c2csc(n2)-c2ccc(-c3nc(C(=O)NCCCCO)cs3)nc2-c2csc(n2)-c2csc(n2)C(C(O)c2ccccc2)NC(=O)CNC(=O)c2nc(sc2COC)[C@H](C(C)C)NC(=O)c2nc1sc2C` (stereo not given in full), the MIC against Staphylococcus aureus [2] is 0.125 µg/mL (≈ 0.104 µM); in the test on Enterococcus faecium, 0.06 µg/mL (≈ 0.0501 µM); in the test with Enterococcus faecalis, 0.125 µg/mL (≈ 0.104 µM); with Staphylococcus aureus [5], 0.125 µg/mL (≈ 0.104 µM).

`CNC(=O)C[C@@H]1NC(=O)c2csc(n2)-c2ccc(-c3nc(C(=O)NCC(O)CO)cs3)nc2-c2csc(n2)-c2csc(n2)C(C(O)c2ccccc2)NC(=O)CNC(=O)c2nc(sc2COC)[C@H](C(C)C)NC(=O)c2nc1sc2C` (stereo not given in full): the MIC in the test on Staphylococcus aureus [2] came to 0.125 µg/mL (≈ 0.104 µM); against Enterococcus faecium, 0.015 µg/mL (≈ 0.0125 µM); against Enterococcus faecalis, 0.015 µg/mL (≈ 0.0125 µM); with Staphylococcus aureus [5], 0.06 µg/mL (≈ 0.0501 µM).

Turning to `CNC(=O)C[C@@H]1NC(=O)c2csc(n2)-c2ccc(-c3nc(C(=O)NCCN)cs3)nc2-c2csc(n2)-c2csc(n2)C(C(O)c2ccccc2)NC(=O)CNC(=O)c2nc(sc2COC)[C@H](C(C)C)NC(=O)c2nc1sc2C` (stereo not given in full), the MIC against Staphylococcus aureus [2] came to 2 µg/mL (≈ 1.71 µM); in the test on Enterococcus faecium it was 2 µg/mL (≈ 1.71 µM); in the test on Enterococcus faecalis, 2 µg/mL (≈ 1.71 µM); in the test on Staphylococcus aureus [5], 1 µg/mL (≈ 0.857 µM).

In the case of `CN[C@H](CC(C)C)C(=O)N[C@H]1C(=O)N[C@@H](CC(N)=O)C(=O)N[C@H]2C(=O)N[C@H]3C(=O)N[C@H](C(=O)N[C@H](C(=O)O)c4cc(O)cc(O)c4-c4cc3ccc4O)[C@H](O)c3ccc(c(Cl)c3)Oc3cc2cc(c3O[C@@H]2O[C@H](CO)[C@@H](O)[C@H](O)[C@H]2O[C@H]2C[C@](C)(N)[C@H](O)[C@H](C)O2)Oc2ccc(cc2Cl)[C@H]1O` [VANCOMYCIN], the MIC against Streptococcus pneumoniae is 0.125 µg/mL (≈ 0.0863 µM); against Escherichia coli, greater than 16 µg/mL; against Haemophilus influenzae [3] it was greater than 16 µg/mL; in the test on Streptococcus pyogenes, 0.25 µg/mL (≈ 0.173 µM); against Haemophilus influenzae [4] it was greater than 16 µg/mL; against Enterococcus faecalis, greater than 16 µg/mL.

These data come from ChEMBL document CHEMBL1144979, “Combinatorial modification of natural products: synthesis and in vitro analysis of derivatives of thiazole peptide antibiotic GE2270 A: A-ring modifications” (Bioorg Med Chem Lett, 2003).
